Assay results reported in ChEMBL document CHEMBL1156310, “Stepwise synthesis of oligonucleotide-peptide conjugates containing guanidinium and lipophilic groups in their 3'-termini” (Bioorg Med Chem Lett, 2010).

Columns and labels:
SH-SY5Y [1] = assay: Antisense activity in human SH-SY5Y cells assessed as inhibition of luciferase gene expression at 60 nM after 22 hrs by luminometry in the presence of lipofectamine 2000; format: functional
Procedure, shortened: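 SH-SY5Y cells cotransfected via Lipofectamine 2000 with Renilla (target) and firefly (internal control) luciferase plasmids plus phosphorothioate ASO derivatives at 60 nM, targeting Renilla mRNA site 21-38; scrambled sequences as controls. Read-out: Renilla luciferase inhibition normalized to firefly.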

SH-SY5Y [2] = assay: Cellular uptake in human SH-SY5Y cells at 300 nM after 22 hrs by dual leucifearse reporter assay; format: ADME, cell-based; settings: 0.3 µM
Procedure, shortened: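 Dual-luciferase plasmids (Renilla target, firefly internal control) transfected into SH-SY5Y; after 3 h, medium replaced with fresh medium containing ASO-peptide conjugates (150, 200, 300 nM) without Lipofectamine 2000. Luciferase activities measured 22 h after transfection; knockdown expressed as inhibition of Renilla expression. Phosphorothioate ASO targets Renilla mRNA 21-38 site.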

Drug uptake (SH-SY5Y [2]) [%] | SMILES | inhibition at 0.06 µM (SH-SY5Y [1]) [%]
18 | Cc1cn([C@H]2C[C@H](OP(O)(=S)OC[C@H]3O[C@@H](n4cc(C)c(=O)[nH]c4=O)C[C@@H]3OP(O)(=S)OC[C@H]3O[C@@H](n4cnc5c(=O)[nH]c(N)nc54)[C@H](O)[C@@H]3OP(O)(=S)OC[C@H]3O[C@@H](n4cc(C)c(=O)[nH]c4=O)C[C@@H]3OP(O)(=S)OC[C@H]3O[C@@H](n4cc(C)c(=O)[nH]c4=O)C[C@@H]3OP(O)(=S)OC[C@H]3O[C@@H](n4cc(C)c(=O)[nH]c4=O)C[C@@H]3OP(O)(=S)OC[C@H]3O[C@@H](n4ccc(N)nc4=O)[C@H](O)[C@@H]3OP(O)(=S)OC[C@H]3O[C@@H](n4ccc(N)nc4=O)[C@H](O)[C@@H]3OP(O)(=S)OC[C@H]3O[C@@H](n4cc(C)c(=O)[nH]c4=O)C[C@@H]3OP(O)(=S)OC[C@H]3O[C@@H](n4cc(C)c(=O)[nH]c4=O)C[C@@H]3OP(O)(=S)OC[C@H]3O[C@@H](n4cc(C)c(=O)[nH]c4=O)C[C@@H]3OP(O)(=S)OC[C@H]3O[C@@H](n4cnc5c(=O)[nH]c(N)nc54)[C@H](O)[C@@H]3OP(O)(=S)OC[C@H]3O[C@@H](n4ccc(N)nc4=O)[C@H](O)[C@@H]3O)[C@@H](COP(O)(=S)O[C@H]3[C@@H](O)[C@H](n4ccc(N)nc4=O)O[C@@H]3COP(O)(=S)O[C@H]3C[C@H](n4cc(C)c(=O)[nH]c4=O)O[C@@H]3COP(O)(=S)O[C@H]3[C@@H](O)[C@H](n4cnc5c(=O)[nH]c(N)nc54)O[C@@H]3COP(O)(=S)O[C@H]3[C@@H](O)[C@H](n4cnc5c(=O)[nH]c(N)nc54)O[C@@H]3COP(O)(=S)O[C@H]3[C@@H](O)[C@H](n4cnc5c(N)ncnc54)O[C@@H]3COP(O)(=S)OCCCC(=O)N[C@H](CCCCNC(=N)N)C(=O)N[C@@H](CCCCNC(=N)N)C(=O)NCCCCCCO)O2)c(=O)[nH]c1=O (some centres undefined) | 64
11 | Cc1cn([C@H]2C[C@H](OP(O)(=S)OC[C@H]3O[C@@H](n4cc(C)c(=O)[nH]c4=O)C[C@@H]3OP(O)(=S)OC[C@H]3O[C@@H](n4cnc5c(=O)[nH]c(N)nc54)[C@H](O)[C@@H]3OP(O)(=S)OC[C@H]3O[C@@H](n4cc(C)c(=O)[nH]c4=O)C[C@@H]3OP(O)(=S)OC[C@H]3O[C@@H](n4cc(C)c(=O)[nH]c4=O)C[C@@H]3OP(O)(=S)OC[C@H]3O[C@@H](n4cc(C)c(=O)[nH]c4=O)C[C@@H]3OP(O)(=S)OC[C@H]3O[C@@H](n4ccc(N)nc4=O)[C@H](O)[C@@H]3OP(O)(=S)OC[C@H]3O[C@@H](n4ccc(N)nc4=O)[C@H](O)[C@@H]3OP(O)(=S)OC[C@H]3O[C@@H](n4cc(C)c(=O)[nH]c4=O)C[C@@H]3OP(O)(=S)OC[C@H]3O[C@@H](n4cc(C)c(=O)[nH]c4=O)C[C@@H]3OP(O)(=S)OC[C@H]3O[C@@H](n4cc(C)c(=O)[nH]c4=O)C[C@@H]3OP(O)(=S)OC[C@H]3O[C@@H](n4cnc5c(=O)[nH]c(N)nc54)[C@H](O)[C@@H]3OP(O)(=S)OC[C@H]3O[C@@H](n4ccc(N)nc4=O)[C@H](O)[C@@H]3O)[C@@H](COP(O)(=S)O[C@H]3[C@@H](O)[C@H](n4ccc(N)nc4=O)O[C@@H]3COP(O)(=S)O[C@H]3C[C@H](n4cc(C)c(=O)[nH]c4=O)O[C@@H]3COP(O)(=S)O[C@H]3[C@@H](O)[C@H](n4cnc5c(=O)[nH]c(N)nc54)O[C@@H]3COP(O)(=S)O[C@H]3[C@@H](O)[C@H](n4cnc5c(=O)[nH]c(N)nc54)O[C@@H]3COP(O)(=S)O[C@H]3[C@@H](O)[C@H](n4cnc5c(N)ncnc54)O[C@@H]3COP(O)(=S)OCCCC(=O)N[C@H](CCCCN)C(=O)N[C@@H](CCCCN)C(=O)N[C@H](CCCCN)C(=O)N[C@@H](CCCCN)C(=O)N[C@H](CCCCN)C(=O)N[C@@H](CCCCN)C(=O)N[C@H](CCCCN)C(=O)N[C@@H](CCCCN)C(=O)NCCCCCCO)O2)c(=O)[nH]c1=O (some centres undefined) | 65
